Data: ChEMBL document CHEMBL2062399, “Design, synthesis, and structure-activity relationships of a series of 2-Ar-8-methyl-5-alkylaminoquinolines as novel CRF₁ receptor antagonists” (Bioorg Med Chem Lett, 2012)
pIC50: −log10 of the molar value.

How the values were obtained:
[1] = molecular target: T1, Corticotropin-releasing factor receptor 1 (Homo sapiens, UniProt P34998); assay: Displacement of [125I]-CRF from human CRF1 receptor expressed in HEK293 cells after 2 hrs; format: cell-based
T1 sequence (P34998 whole entry): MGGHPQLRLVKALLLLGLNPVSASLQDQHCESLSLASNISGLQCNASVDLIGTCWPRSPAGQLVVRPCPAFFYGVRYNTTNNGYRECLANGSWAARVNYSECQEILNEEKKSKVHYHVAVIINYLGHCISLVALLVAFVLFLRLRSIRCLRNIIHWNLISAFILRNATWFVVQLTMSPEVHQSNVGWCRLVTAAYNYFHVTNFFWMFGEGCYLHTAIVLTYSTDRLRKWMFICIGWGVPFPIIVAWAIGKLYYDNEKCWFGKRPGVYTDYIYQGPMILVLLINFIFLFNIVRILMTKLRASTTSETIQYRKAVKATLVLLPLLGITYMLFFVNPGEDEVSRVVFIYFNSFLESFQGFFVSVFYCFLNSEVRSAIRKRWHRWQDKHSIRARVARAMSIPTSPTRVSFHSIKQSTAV
Outline: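 Scintillation proximity assay with HEK293 membranes expressing human CRF1 (5 µg/well), WGA-coated SPA beads and 0.1 nM [125I] human/rat CRF. Buffer pH 7.0 with 10 mM MgCl2, 2 mM EGTA, 1.5% BSA and protease inhibitors. Nonspecific binding with 0.4 µM unlabeled sauvagine. Incubated over 2 h at room temperature, then centrifuged and counted. Specific binding taken as % of total, IC50 from concentration-response curve.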

[2] = molecular target: T1, Corticotropin-releasing factor receptor 1; assay: Antagonist activity at human CRF1 receptor expressed in HEK293 cells assessed as inhibition of CRF-stimulated intracellular cAMP accumulation after 30 mins by enzyme immunoassay; format: functional, cell-based
Outline: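 HEK293 cells stably expressing human CRF1, seeded at 5×10^4 cells/well in DMEM with 0.1% FBS and 1 mM IBMX. After 30 min preincubation, compound added for 30 min at 37 °C, then 1 nM human/rat CRF for 30 min at 37 °C. Lysed cAMP measured by EIA, basal subtracted, expressed as % of total production. IC50 from concentration-response curve.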

Rattus norvegicus = assay: Inhibition of CRF-induced fecal pellet output in rat at 10 mg/kg, po administered 1 hr before CRF challenge by measuring decrease in fecal weight after 4 hrs; format: functional; conditions: Feces
Outline: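 Rats dosed orally at 10 mg/kg 1 h before intravenous CRF (10 µg/kg). Fecal weight measured 4 h after CRF injection and compared with the vehicle + CRF group. 6–7 rats/group, mean ± S.E.M., unpaired t test.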

## CCCN(CCC)c1ccc(C)c2nc(Oc3c(OC)cc(COC)cc3OC)c(C)cc12
[1]
  pIC50: < 6.00

## CCCN(CCC)c1cccc2nc(-c3c(OC)cc(COC)cc3OC)c(C)cc12
[2]
  pIC50: 7.01
[1]
  pIC50: 6.56

## CCCN(CCC)c1ccc(C)c2nc(-c3c(OC)cc(COC)cc3OC)c(C)cc12
[2]
  pIC50: 7.15
Rattus norvegicus
  inhibition in vivo at 10 mg/kg: 64%
[1]
  pIC50: 7.06

## CCCN(CCC)c1ccc(CC)c2nc(-c3c(OC)cc(COC)cc3OC)c(C)cc12
[2]
  pIC50: 6.43
[1]
  pIC50: 6.94

## COCc1cc(OC)c(-c2nc3c(C)ccc(N(C)C)c3cc2C)c(OC)c1
[2]
  pIC50: < 6.00
[1]
  pIC50: 6.67

## CCN(CC)c1ccc(C)c2nc(-c3c(OC)cc(COC)cc3OC)c(C)cc12
[2]
  pIC50: 7.62
Rattus norvegicus
  inhibition in vivo at 10 mg/kg: 63%
[1]
  pIC50: 7.10

## COCc1cc(OC)c(-c2nc3c(C)ccc(N(CC4CC4)CC4CC4)c3cc2C)c(OC)c1
[2]
  pIC50: 7.34
Rattus norvegicus
  inhibition in vivo at 10 mg/kg: 53%
[1]
  pIC50: 7.06

## COCCN(C)c1ccc(C)c2nc(-c3c(OC)cc(COC)cc3OC)c(C)cc12
[2]
  pIC50: 6.76
[1]
  pIC50: 7.05

## CCN(CCOC)c1ccc(C)c2nc(-c3c(OC)cc(COC)cc3OC)c(C)cc12
[2]
  pIC50: 7.64
[1]
  pIC50: 6.96

## COCc1cc(OC)c(-c2nc3c(C)ccc(N(CC4CCOCC4)CC4CC4)c3cc2C)c(OC)c1
[1]
  pIC50: 6.54

## COCc1cc(OC)c(-c2nc3c(C)ccc(N(CC4CC4)C4CCOCC4)c3cc2C)c(OC)c1
[1]
  pIC50: 6.61

## CCC(CC)Nc1ccc(C)c2nc(-c3c(OC)cc(COC)cc3OC)c(C)cc12
[1]
  pIC50: < 6.00

## COCCNc1ccc(C)c2nc(-c3c(OC)cc(COC)cc3OC)c(C)cc12
[1]
  pIC50: < 6.00

## CCN(CC)c1ccc(C)c2nc(-c3c(OC)cc(COC)cc3OC)ccc12
[2]
  pIC50: 6.42
[1]
  pIC50: 6.74

## CCN(CC)c1ccc(C)c2nc(-c3c(OC)cc(COC)cc3OC)c(F)cc12
[2]
  pIC50: 6.88
[1]
  pIC50: 6.84

## CCN(CC)c1ccc(C)c2nc(-c3c(OC)cc(COC)cc3OC)c(Cl)cc12
[2]
  pIC50: 7.35
[1]
  pIC50: 7.09
